Assay outcomes: PubChem, Sanford-Burnham Center for Chemical Genomics
STEP inh – STEP phosphatase inhibitors, primary screen, biochemical, fluorescence intensity, uHTS | recombinant STEP, OMFP fluorogenic substrate | inhibition, % at 20 µM | 0.25% of 360,000 active | AID 588621, 2011;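 active means inhibition at 20 µM, scaled per plate between control wells, above about 37%, limit read from the data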;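 further: 0% = DMSO with enzyme and substrate and 100% = substrate only without enzyme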
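System: STEP (striatal-enriched tyrosine phosphatase) enzyme, cell-free; medium: Bis-Tris pH 6.0 buffer with DTT, detergent; dosing: 20 µM, 1% DMSO; times: reaction 20 min, ambient temperature; detection: fluorescence, 480/540 nm; read-out basis: normalized % inhibition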
DNMT1 block – human DNMT1 methyltransferase inhibitors, primary screen, biochemical, molecular beacon, fluorescence, HinP1I cleavage, uHTS; inhibition (reported as % activation of signal), % at 10 µM; 0.83% of 360,000 active; in the data active means inhibition above about 50%
NadD block – inhibitors of S. aureus NadD, primary screen, biochemical, colorimetric, uHTS; purified NadD enzyme, colorimetric absorbance read-out; 0.78% of 360,000 active; Nicotinate-nucleotide adenylyltransferase NadD (Staphylococcus aureus N315); inhibition, % at 20 µM; in the data active means inhibition above about 26%
LMPTP inh – LMPTP phosphatase inhibitors, primary screen, biochemical, fluorescence intensity, uHTS; Low molecular weight phosphotyrosine protein phosphatase (Homo sapiens), P24666; recombinant LMPTP-A, OMFP fluorogenic substrate; inhibition, % at 20 µM; 0.22% of 360,000 active;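 active means compounds that cut the enzyme signal by at least half of the control window in the single-dose screen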;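 further: plate controls were DMSO wells with enzyme plus substrate for no effect and substrate without enzyme for full effect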
Target sequence (P24666 whole entry, looked up): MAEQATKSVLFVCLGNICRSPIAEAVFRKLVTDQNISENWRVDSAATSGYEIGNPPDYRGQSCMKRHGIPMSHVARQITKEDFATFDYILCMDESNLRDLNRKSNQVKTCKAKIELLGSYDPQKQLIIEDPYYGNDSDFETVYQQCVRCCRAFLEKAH
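Assay system: LMPTP-A, protein tyrosine phosphatase of low molecular weight / Medium: pH 6.0 Bis-Tris buffer with DTT and Triton X-100 / Schedule: 50 min enzyme reaction at room temperature, protected from light / Measured by: endpoint fluorescence intensity from OMFP dephosphorylation / Read-out basis: % inhibition relative to no-enzyme and uninhibited control wells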
SUMO1-SIM PPI – modulators of SUMO1 protein-protein interactions, primary screen, biochemical, uHTS | SUMO1 binding to a labelled peptide, TR-FRET, 1 h | inhibition, % at 20 µM | 0.33% of 360,000 active; in the data active means inhibition above about 37%
Target sequence (P63165 whole entry, looked up): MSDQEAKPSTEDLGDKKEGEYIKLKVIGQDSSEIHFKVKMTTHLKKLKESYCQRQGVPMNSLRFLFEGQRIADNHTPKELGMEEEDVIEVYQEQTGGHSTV
Scp1 inh – Scp-1 phosphatase inhibitors, primary screen, biochemical, colorimetric, uHTS | Carboxy-terminal domain RNA polymerase II polypeptide A small phosphatase 1 (Homo … | Recombinant Scp1, phosphopeptide, malachite green phosphate absorbance | inhibition, % at 20 µM | 0.88% of 340,000 active | AID 493091, 2011;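 active means inhibition above about 50% at 20 µM, limit read from the data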;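 further: plate controls were DMSO wells with enzyme for no effect and wells lacking enzyme for full effect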
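System: truncated SCP-1 phosphatase (76-261aa); medium: Tris acetate buffer pH 5.5 with MgCl2 and Tween-20; incubation: 45 min room-temperature reaction, 5 min colour, 30 min stabiliser; compound: single 20 µM dose, 1% DMSO; reagent: Phosphorylated 17-residue peptide substrate; read-out: % inhibition at 20 µM; technique: colorimetric free-phosphate detection, absorbance 630 nm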
NadD inh conf – inhibitors of S. aureus NadD, confirmation, biochemical, colorimetric, single concentration; shares compounds with NadD block; purified S. aureus NadD, colorimetric enzyme assay; inhibition, % at 20 µM; 13% of 2,000 active; in the data active means inhibition mostly above about 42%, no sharp cut-off; inactive means mostly below about 42%
An asterisk follows results filed as active; / = not tested or not shown. Compounds with a hit are over-represented: about 2.4% of the library has one in this group of screens.

SMILES	STEP inh	DNMT1 block	NadD block	LMPTP inh	SUMO1-SIM PPI	Scp1 inh	NadD inh conf
CCOC(=O)c1c(-n2c(C)cc(/C=C3\C(=O)NC(=O)N(C)C3=O)c2C)sc2c1CCCC2	0.5	29.6	12.6	3.4	34.6	0.3	/
C[N+]1(C)C2CCC1CC(OC(=O)c1ccco1)C2 (configuration not stated)	-2.7	-0.3	1.4	-2.2	-0.5	18.8	/
COc1ccc(C(c2nnnn2Cc2ccccc2)N2CCC(n3c(=O)[nH]c4ccccc43)CC2)cc1 (configuration not stated)	9.1	-5.1	18.2	6.0	5.1	/	/
CC(=O)c1ccc2c(c1)C1C(Cl)C(Sc3ccccc3[N+](=O)[O-])CC1C(c1ccccc1[N+](=O)[O-])N2 (configuration not stated)	4.1	-13.6	68.0*	5.3	6.5	-9.1	25.3
O=C1NC(=O)C(Sc2ccccc2[N+](=O)[O-])C(=O)N1	1.7	-6.6	2.6	1.4	-6.2	-7.7	/
Cc1cccc(C)c1-n1nnnc1C(c1cccc2ccccc12)N1CCC(n2c(=O)[nH]c3ccccc32)CC1 (configuration not stated)	1.3	-14.1	38.4*	3.7	5.3	/	-3.3
Cc1cc(N(CCCl)CCCl)ccc1C=NNC(=O)Cc1cc(=O)oc2cc(O)ccc12	-4.1	-9.3	72.9*	-1.2	-0.4	6.8	58.6*
CC(=O)O[C@H]1C[C@@H]2CC[C@@H]3[C@H](CC[C@]4(C)C(=O)CC[C@@H]34)[C@@]2(C)C[C@@H]1OC(C)=O	0.5	3.8	3.8	0.3	6.5	-7.1	/
COC(=O)[C@@H](c1ccccc1)C1CCCCN1 (some centres not stated)	2.3	2.7	0.4	0.4	-5.5	-3.2	/
C[n+]1c(-c2ccccc2)cc(CCCCc2cc(-c3ccccc3)[n+](C)c(-c3ccccc3)c2)cc1-c1ccccc1	4.3	20.6	40.1*	50.3*	-30.4	47.0	42.7
CC(C)OCCCNC(=O)c1c(N)n(Cc2cccs2)c2nc3ccccc3nc12	2.1	31.9	-11.8	4.2	30.9	23.2	/
O=C1CC[C@@]2(O)[C@H]3Cc4ccc(O)c5c4[C@@]2(CCN3CC2CC2)[C@H]1O5	-2.7	3.9	-8.9	-1.2	-3.0	-6.2	/
CC(=O)c1ccc2c(c1)C1C(Cl)C(Sc3ccccc3[N+](=O)[O-])CC1C(c1ccccc1)N2 (configuration not stated)	2.1	-31.6	36.9*	1.4	8.9	-1.7	20.3
Cc1cccc2nc(-c3ccccc3)c(-c3ccc(CN4CCC(n5c(=O)[nH]c6ccccc65)CC4)cc3)nc12	/	/	45.0*	8.6	-4.6	/	26.5
N#Cc1ccc2nc(-c3ccc(CN4CCC(n5c(=O)[nH]c6ccccc65)CC4)cc3)c(-c3ccccc3)nc2c1	/	/	43.5*	36.2	-14.3	/	25.7
CCN1CCN(C(=O)COc2cc(=O)n(CC)c3ccccc23)CC1	3.1	0.6	-3.4	-1.1	1.2	2.7	/
Cn1cc[n+](C)c1P(=S)(c1ccccc1)c1ccccc1	-1.0	0.8	6.2	-0.8	0.7	19.4	/
